For seven compounds, IC50 and inhibition results are on record in ChEMBL document CHEMBL2424622, “Development of amino-pyrimidine inhibitors of c-Jun N-terminal kinase (JNK): kinase profiling guided optimization of a 1,2,3-benzotriazole lead” (Bioorg Med Chem Lett, 2013).

Assay [1] deals with Mitogen-activated protein kinase 8 (Homo sapiens, UniProt P45983).
The target of assay [2] is T1, Cyclin-G-associated kinase (Homo sapiens) (UniProt O14976).
T1 sequence (whole entry): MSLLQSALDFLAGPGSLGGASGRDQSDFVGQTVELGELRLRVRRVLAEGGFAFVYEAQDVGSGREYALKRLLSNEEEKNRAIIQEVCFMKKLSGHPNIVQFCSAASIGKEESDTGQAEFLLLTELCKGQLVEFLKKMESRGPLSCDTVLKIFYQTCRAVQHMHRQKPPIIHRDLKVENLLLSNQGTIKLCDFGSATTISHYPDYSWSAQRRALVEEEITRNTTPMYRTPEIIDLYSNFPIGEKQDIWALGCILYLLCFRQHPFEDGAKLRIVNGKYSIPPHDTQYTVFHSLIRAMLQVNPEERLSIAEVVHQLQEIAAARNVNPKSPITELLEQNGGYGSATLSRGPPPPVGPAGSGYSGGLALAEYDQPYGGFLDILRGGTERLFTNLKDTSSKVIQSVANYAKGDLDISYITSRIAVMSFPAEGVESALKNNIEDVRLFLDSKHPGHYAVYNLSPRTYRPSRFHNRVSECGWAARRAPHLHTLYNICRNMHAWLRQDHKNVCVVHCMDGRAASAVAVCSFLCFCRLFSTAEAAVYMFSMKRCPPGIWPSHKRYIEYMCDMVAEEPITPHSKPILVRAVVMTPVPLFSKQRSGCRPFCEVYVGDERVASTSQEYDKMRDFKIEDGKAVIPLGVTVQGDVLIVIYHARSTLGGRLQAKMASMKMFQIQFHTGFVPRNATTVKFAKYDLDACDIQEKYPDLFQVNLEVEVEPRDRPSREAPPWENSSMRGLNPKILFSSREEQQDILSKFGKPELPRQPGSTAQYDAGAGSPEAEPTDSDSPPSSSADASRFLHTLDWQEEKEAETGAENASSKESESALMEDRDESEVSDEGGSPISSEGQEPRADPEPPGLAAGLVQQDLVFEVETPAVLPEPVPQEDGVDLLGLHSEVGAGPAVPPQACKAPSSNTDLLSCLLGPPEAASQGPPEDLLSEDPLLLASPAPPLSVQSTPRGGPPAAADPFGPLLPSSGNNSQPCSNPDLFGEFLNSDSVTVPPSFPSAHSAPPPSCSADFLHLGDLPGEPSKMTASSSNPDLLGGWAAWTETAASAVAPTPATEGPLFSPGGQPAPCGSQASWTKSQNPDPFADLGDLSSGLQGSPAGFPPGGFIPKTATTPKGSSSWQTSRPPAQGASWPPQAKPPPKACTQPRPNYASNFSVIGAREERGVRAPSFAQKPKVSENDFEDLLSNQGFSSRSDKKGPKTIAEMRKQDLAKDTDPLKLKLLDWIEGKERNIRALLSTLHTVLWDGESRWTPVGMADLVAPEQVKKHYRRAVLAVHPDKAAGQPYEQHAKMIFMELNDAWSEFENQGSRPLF
Briefly: Competitive binding affinity to GAK (unknown origin) at 10 uM in presence of ATP relative to control. In outline: (§1)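 In vitro ATP-site competition binding assay, part of profiling against a diverse panel of 128 kinases. Each compound was tested at a single concentration of 10 µM. Kinome selectivity was summarized as S15 selectivity scores.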

In assay [3] the target is T2, Tyrosine-protein kinase ITK/TSK (Homo sapiens) (UniProt Q08881).
T2 sequence (whole entry): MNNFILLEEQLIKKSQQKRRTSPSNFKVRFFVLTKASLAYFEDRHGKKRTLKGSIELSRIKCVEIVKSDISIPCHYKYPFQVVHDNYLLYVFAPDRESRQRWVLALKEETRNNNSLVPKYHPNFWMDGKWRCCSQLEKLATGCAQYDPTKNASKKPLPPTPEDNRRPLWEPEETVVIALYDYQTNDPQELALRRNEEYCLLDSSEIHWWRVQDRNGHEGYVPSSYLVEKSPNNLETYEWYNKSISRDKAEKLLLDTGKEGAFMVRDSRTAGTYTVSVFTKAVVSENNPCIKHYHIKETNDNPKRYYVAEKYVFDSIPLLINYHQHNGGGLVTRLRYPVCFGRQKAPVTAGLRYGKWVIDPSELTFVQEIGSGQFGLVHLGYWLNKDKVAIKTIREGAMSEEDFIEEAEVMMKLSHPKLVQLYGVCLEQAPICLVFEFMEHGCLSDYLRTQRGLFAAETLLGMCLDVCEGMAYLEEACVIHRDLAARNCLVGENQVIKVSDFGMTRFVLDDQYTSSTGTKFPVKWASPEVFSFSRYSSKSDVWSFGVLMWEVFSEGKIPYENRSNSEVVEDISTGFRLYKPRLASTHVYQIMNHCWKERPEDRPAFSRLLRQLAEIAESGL
Briefly: Competitive binding affinity to ITK (unknown origin) at 10 uM in presence of ATP relative to control. The method in brief:
as §1

The target in assay [4] is Tyrosine-protein kinase Lyn (Homo sapiens) (UniProt P07948). Briefly: Competitive binding affinity to LYN (unknown origin) at 10 uM in presence of ATP relative to control. The method in brief:
as §1

For assay [5], the target named is T3, Aurora kinase C (Homo sapiens) (UniProt Q9UQB9).
T3 sequence (whole entry): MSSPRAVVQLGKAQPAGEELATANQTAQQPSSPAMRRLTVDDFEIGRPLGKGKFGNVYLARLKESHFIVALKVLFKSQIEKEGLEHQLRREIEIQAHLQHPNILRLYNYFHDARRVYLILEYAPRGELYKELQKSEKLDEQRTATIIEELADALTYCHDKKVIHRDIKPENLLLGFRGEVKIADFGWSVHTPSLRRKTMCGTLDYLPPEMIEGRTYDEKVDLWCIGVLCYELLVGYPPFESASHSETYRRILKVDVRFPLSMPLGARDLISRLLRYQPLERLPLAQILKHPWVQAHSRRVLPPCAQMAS
Briefly: Competitive binding affinity to AURKC (unknown origin) at 10 uM in presence of ATP relative to control.

The IC50 is the point on the concentration scale where inhibition reaches its midpoint. As usually defined, the inhibition is the drop in the measured response relative to a control, in per cent.

Some results are limits rather than exact numbers.

Chain of Mitogen-activated protein kinase 8 (P45983 whole entry): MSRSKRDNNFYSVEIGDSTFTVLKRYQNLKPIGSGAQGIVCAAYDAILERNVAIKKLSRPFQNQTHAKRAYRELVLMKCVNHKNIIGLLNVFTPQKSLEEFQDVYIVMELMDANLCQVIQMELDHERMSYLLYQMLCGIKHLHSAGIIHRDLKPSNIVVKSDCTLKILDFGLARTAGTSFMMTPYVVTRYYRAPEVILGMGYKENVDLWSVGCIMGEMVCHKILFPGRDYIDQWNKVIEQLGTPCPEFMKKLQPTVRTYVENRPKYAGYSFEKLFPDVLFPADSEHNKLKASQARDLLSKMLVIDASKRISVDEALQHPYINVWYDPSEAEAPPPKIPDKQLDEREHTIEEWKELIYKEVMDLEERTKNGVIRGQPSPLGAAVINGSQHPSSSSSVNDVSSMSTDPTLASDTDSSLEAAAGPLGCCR
Chain of Tyrosine-protein kinase Lyn (Homo sapiens) (P07948 2-512 limits assumed): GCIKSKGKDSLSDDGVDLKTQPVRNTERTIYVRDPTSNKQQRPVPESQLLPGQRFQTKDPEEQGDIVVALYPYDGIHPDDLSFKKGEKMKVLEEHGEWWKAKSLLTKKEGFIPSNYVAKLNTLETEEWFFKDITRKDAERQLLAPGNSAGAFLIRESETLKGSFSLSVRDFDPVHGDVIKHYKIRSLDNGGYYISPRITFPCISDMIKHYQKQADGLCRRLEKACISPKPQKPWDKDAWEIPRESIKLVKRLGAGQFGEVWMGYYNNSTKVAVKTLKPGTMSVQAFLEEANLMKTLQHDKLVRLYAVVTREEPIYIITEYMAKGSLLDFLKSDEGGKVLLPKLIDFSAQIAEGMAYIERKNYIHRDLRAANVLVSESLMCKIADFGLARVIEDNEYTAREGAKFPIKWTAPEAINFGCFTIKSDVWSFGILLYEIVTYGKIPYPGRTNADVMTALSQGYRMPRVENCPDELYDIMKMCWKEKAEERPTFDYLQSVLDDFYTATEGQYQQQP

With `O[C@H]1CC[C@H](Nc2nccc(-c3n[nH]c4ccccc34)n2)CC1`, half-maximal inhibition in assay [1] (IC50) required 250 nM. Besides, the inhibition in assay [2] was 100%; in assay [3], 96%; in assay [4] it was < 50%; in assay [5], 96%.
`O[C@H]1CC[C@H](Nc2nccc(-n3ccc4ccccc43)n2)CC1`: the IC50 in assay [1] is 65 nM. In addition, the inhibition in assay [2] was 91%; in assay [3], < 50%; in assay [4], < 50%; in assay [5] it was < 50%.
`O[C@H]1CC[C@H](Nc2nccc(-n3ncc4ccccc43)n2)CC1` showed a half-inhibitory concentration (IC50) in assay [1] of 55 nM. Also, the inhibition in assay [2] is 100%; in assay [3], < 50%; in assay [4] it was < 50%; in assay [5] it was < 50%.
Compound `O[C@H]1CC[C@H](Nc2nccc(-n3nnc4ccccc43)n2)CC1` showed an IC50 in assay [1] of 29 nM. Besides, the inhibition in assay [2] is 100%; in assay [3] it was < 50%; in assay [4], < 50%; in assay [5], < 50%.
`O=C([C@H]1CC[C@H](Nc2nccc(-n3nnc4ccccc43)n2)CC1)N1CCOCC1` returned an IC50 in assay [1] of 63 nM. In addition, the inhibition in assay [2] is 100%; in assay [3], < 50%; in assay [4] it was < 50%; in assay [5], < 50%.
The compound `CS(=O)(=O)CCCOc1cccc2c1ccn2-c1ccnc(N[C@H]2CC[C@H](C(=O)N3CCC(O)CC3)CC2)n1` yielded an IC50 in assay [1] of 16 nM.
In assay [1], `N[C@H]1CC[C@H](Nc2nccc(-n3nnc4ccccc43)n2)CC1` registered an IC50 of 74 nM. Further, the inhibition in assay [2] was 91%; in assay [3], < 50%; in assay [4], < 50%; in assay [5], 97%.
